# Source: PubChem BioAssay AID504650 (Molecular Libraries Program, Specialized Chemistry Center, …, 2011)
# Calls of active or inactive are those of the source.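 Rule for the calls: active = IC50 at or below 10 µM; inactive = the rest.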
# Target: Transitional endoplasmic reticulum ATPase (Homo sapiens) (UniProt P55072)
# Assay: p97 ATPase activity inhibitors, SAR follow-up, biochemical, dose response, round 3 (AID 504650)
# Settings: purified p97 ATPase, Kinase-Glo luminescence
# Method in brief: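 System: Human p97 ATPase protein | Medium: Tris buffer pH 7.4 containing MgCl2 and EDTA | Reagent: ATP, 500 µM stock solution | Incubation: 10 min room-temperature enzyme–compound preincubation, 30 min 37 °C ATP reaction | Technique: Luminescent readout of unconsumed ATP (Kinase-Glo Plus) | Measure: IC50 from fit of percent remaining activity versus compound concentration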
# Sequence of Transitional endoplasmic reticulum ATPase (Homo sapiens) (P55072 whole entry, looked up): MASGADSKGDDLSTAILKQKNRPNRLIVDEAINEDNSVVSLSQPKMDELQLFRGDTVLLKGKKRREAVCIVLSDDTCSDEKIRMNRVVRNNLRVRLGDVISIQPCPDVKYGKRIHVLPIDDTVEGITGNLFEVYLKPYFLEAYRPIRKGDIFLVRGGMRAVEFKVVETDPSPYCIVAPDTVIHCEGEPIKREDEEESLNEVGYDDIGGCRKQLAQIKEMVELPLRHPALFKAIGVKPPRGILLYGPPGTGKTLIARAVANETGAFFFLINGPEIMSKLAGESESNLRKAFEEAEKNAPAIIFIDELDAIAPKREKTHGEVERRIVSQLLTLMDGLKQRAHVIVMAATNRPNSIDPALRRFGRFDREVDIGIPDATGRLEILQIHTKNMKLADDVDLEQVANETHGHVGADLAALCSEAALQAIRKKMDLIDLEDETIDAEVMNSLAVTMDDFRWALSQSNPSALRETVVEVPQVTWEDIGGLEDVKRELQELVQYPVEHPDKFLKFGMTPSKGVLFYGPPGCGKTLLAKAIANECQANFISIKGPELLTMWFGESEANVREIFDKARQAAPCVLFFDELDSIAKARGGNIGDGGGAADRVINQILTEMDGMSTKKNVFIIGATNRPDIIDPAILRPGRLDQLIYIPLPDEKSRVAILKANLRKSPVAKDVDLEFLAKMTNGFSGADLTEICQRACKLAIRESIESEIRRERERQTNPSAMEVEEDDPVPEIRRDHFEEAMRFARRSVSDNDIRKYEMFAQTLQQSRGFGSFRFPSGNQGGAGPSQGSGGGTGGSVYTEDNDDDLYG
row,SMILES,IC50
1,COc1cccc2c(NCc3ccccc3)nc(Nc3nc4ccccc4n3C)nc12,300 nM
2,COc1cccc2c(NCc3ccc(F)cc3)nc(N3CCOc4ccccc43)nc12,1900 nM
3,COc1cccc2c(NCc3ccccc3)nc(N3CCN(C)CC3)nc12,> 30000 nM (inactive)
4,COc1cccc2c(NCc3ccccc3)nc(Nc3cccc(F)c3)nc12,520 nM
5,COc1cccc2c(NCC3CCCCC3)nc(N3CCOc4ccccc43)nc12,7400 nM
6,c1ccc(CNc2nc(N3CCOc4ccccc43)nc3c2CCCC3)cc1,110 nM
7,Nc1nc2ccccc2n1-c1nc(NCc2ccccc2)c2ccccc2n1,110 nM
8,COc1cccc2c(NCc3ccccc3)nc(NCC3CCCCC3)nc12,5400 nM
9,COc1cccc2c(NCc3ccccc3)nc(N3CCN(C)c4ccccc43)nc12,3100 nM
10,COc1cccc2c(NCc3ccccc3)nc(NCc3cncs3)nc12,inactive
11,COc1cccc2c(NCc3ccccc3)nc(N3CCN(C(C)=O)CC3)nc12,> 30000 nM (inactive)
12,COc1cccc2c(NCc3ccccc3)nc(Nc3cc(C)cc(F)c3)nc12,1500 nM
13,COc1cccc2c(NCc3ccccc3)nc(N3CCNc4ccccc43)nc12,900 nM
14,Nc1nc2ccccc2n1-c1nc2c(c(NCc3ccccc3)n1)CCCC2,50 nM
15,COc1cccc2c(NCc3ccccc3)nc(Nc3cccc(Cl)c3)nc12,500 nM
16,CCN(CC)CCOc1cccc2c(NCc3ccccc3)nc(N3CCOc4ccccc43)nc12,400 nM
17,COc1cccc2c(NCc3ccccc3)nc(-n3c(N)nc4ccccc43)nc12,110 nM
18,Cc1nc(N2CCOc3ccccc32)nc(NCc2ccccc2)c1C,1100 nM
19,COc1cccc2c(NCc3ccccn3)nc(N3CCNc4ccccc43)nc12,> 30000 nM (inactive)

row,SMILES,IC50
1,COc1cccc2c(NCc3ccccc3)nc(NC(C)c3ccccc3)nc12 (stereo unspecified),inactive
2,COc1cccc2c(NCc3ccccn3)nc(N3CCOc4ccccc43)nc12,inactive
3,COc1cccc2c(NCc3ccc(O)cc3)nc(N3CCOc4ccccc43)nc12,2400 nM
4,COc1ccc2c(c1)nc(N)n2-c1nc(NCc2ccccc2)c2cccc(OC)c2n1,480 nM
5,CN(c1ccccc1)c1nc(NCc2ccccc2)c2ccccc2n1,> 30000 nM (inactive)
6,COc1cccc2c(NCc3ccccc3)nc(Nc3ccccc3O)nc12,2600 nM
7,COc1ccc(-c2cccc3c(NCc4ccccc4)nc(N4CCOc5ccccc54)nc23)cc1,1100 nM
8,COc1cccc2c(NCc3ccccc3)nc(-n3c(N)nc4cc(Cl)ccc43)nc12,700 nM
9,COc1cccc2c(NCc3ccccc3)nc(-n3c(N)nc4cc(F)ccc43)nc12,80 nM
10,c1ccc2c(c1)OCCN2c1nc(N2CCOc3ccccc32)c2ccccc2n1,> 30000 nM (inactive)
11,COc1cccc2c(NCc3ccccc3)nc(-n3cnc4ccccc43)nc12,3300 nM
12,COCCOc1cccc2c(NCc3ccccc3)nc(N3CCOc4ccccc43)nc12,600 nM
13,N#CCOc1cccc2c(NCc3ccccc3)nc(N3CCOc4ccccc43)nc12,400 nM
14,COc1cccc2c(NCc3ccccc3)nc(-n3c(N)nc4cc(C)c(C)cc43)nc12,2000 nM
15,Nc1nc2ccccc2n1-c1nccc(NCc2ccccc2)n1,2800 nM
16,Clc1ccccc1-c1nc(N2CCCc3ccccc32)c2ccccc2n1,> 30000 nM (inactive)
17,COc1cccc2c(NCc3ccccc3)nc(N3CCOc4ccccc43)nc12,200 nM
18,c1ccc(CNc2nc(N3CCOc4ccccc43)nc3ccsc23)cc1,400 nM
19,COc1cccc2c(NCc3ccccc3O)nc(N3CCOc4ccccc43)nc12,4600 nM

row,SMILES,IC50
1,c1ccc(CNc2ccnc(N3CCOc4ccccc43)n2)cc1,2900 nM
2,COc1cccc2c(NCc3ccccc3)nc(-n3c(N)nc4c(C)cccc43)nc12,45 nM
3,COc1cccc2c(NCc3ccccc3)nc(N(C)Cc3ccccc3)nc12,7000 nM
4,COc1cccc2c(NCc3cccs3)nc(N3CCOc4ccccc43)nc12,1200 nM
5,COc1cccc2c(NCc3ccccc3)nc(NCc3cccs3)nc12,1700 nM
6,COc1cccc2c(NCc3ccccc3)nc(-n3c(N)nc4cc(Br)ccc43)nc12,800 nM
7,COc1cccc2c(NCc3ccccc3)nc(N3CCOCC3)nc12,inactive
8,CCCCOc1cccc2c(NCc3ccccc3)nc(N3CCOc4ccccc43)nc12,2630 nM
9,CC(C)Nc1nc(Nc2cccc(Cl)c2)nc2ccccc12,> 30000 nM (inactive)
10,c1ccc(CNc2nc(N3CCOc4ccccc43)nc3c(-c4ccccc4)cccc23)cc1,3500 nM
11,COc1cccc2c(NCc3ccccc3)nc(Nc3nc4ccccc4s3)nc12,500 nM
12,COc1cccc2c(NCc3ccccc3)nc(-n3c(=O)oc4ccccc43)nc12,110 nM
13,c1ccc(CNc2nc(N3CCc4ccccc4C3)nc3ccccc23)cc1,inactive
14,COc1cccc2c(NCc3ccccc3)nc(NC(=O)Nc3ccccc3)nc12,> 30000 nM (inactive)
15,COc1cccc2c(NCc3ccccc3)nc(N3CCN(C(C)=O)c4ccccc43)nc12,2700 nM
16,COc1cccc2c(NCc3ccccc3)nc(-n3c(N)nc4cc(C)ccc43)nc12,240 nM
17,OCCOc1cccc2c(NCc3ccccc3)nc(N3CCOc4ccccc43)nc12,170 nM
18,Oc1cccc2c(NCc3ccccc3)nc(N3CCOc4ccccc43)nc12,1200 nM
